Assays:
FL5.12 [1] = assay: Downregulation of CD98 expression level in mouse FL5.12A cells at 2.5 uM measured at 3 hrs by flow cytometric analysis; type: functional
In short: (§1)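 FL5.12 cells treated at 2.5 µM. Nutrient transporter loss measured as mean ± SEM. Vacuolation scored semi-quantitatively from 0 to 84, roughly twice the percent of cytosol occupied by vacuoles, mean ± SEM.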

FL5.12 [2] = assay: Cytotoxicity against mouse FL5.12A cells after 48 hrs by DAPI staining-based flow cytometric analysis; type: functional, cell-based; settings: FL5.12, 48 h
FL5.12 [3] = assay: Induction of vacuolation in mouse FL5.12A cells assessed as vacuolation score at 2.5 uM measured at 3 hrs by fluorescence microscopic analysis; type: functional; in short: as §1
FL5.12 [4] = assay: Induction of vacuolation in mouse FL5.12A cells assessed as vacuolation score at 30 uM measured at 3 hrs by fluorescence microscopic analysis; type: functional
FL5.12 [5] = assay: Downregulation of CD98 expression level in mouse FL5.12A cells at 30 uM measured at 3 hrs by flow cytometric analysis; type: functional
FL5.12 [6] = assay: Downregulation of CD98 expression level in mouse FL5.12A cells at 50 uM measured at 3 hrs by flow cytometric analysis
FL5.12 [7] = assay: Induction of vacuolation in mouse FL5.12A cells assessed as vacuolation score at 50 uM measured at 3 hrs by fluorescence microscopic analysis; type: functional

SMILES | Activity (FL5.12 [1]) [%] | IC50 (FL5.12 [2]) [µM] | Activity (FL5.12 [3]) | Activity (FL5.12 [4]) | Activity (FL5.12 [5]) [%] | Activity (FL5.12 [6]) [%] | Activity (FL5.12 [7])
CCCCCCCCC/C=C/CO[C@H]1CN[C@H](CO)C1.Cl | 30 | 3.3 | 20 |  |  |  | 
CCCCCCCCCCCCc1ccc(CO[C@H]2CN[C@H](CO)C2)cc1.Cl | 14 | 3.9 | 30 |  |  |  | 
CCCCCCCCCCCCc1ccc(CO[C@@H]2CN[C@@H](CO)C2)cc1.Cl | 13 | 10.1 | 3 |  |  |  | 
CCCCCCCCc1ccc(CO[C@H]2C[C@H](CO)N(C(=N)N)C2)cc1.Cl.Cl |  | 14.2 |  | 0 | 35 |  | 
CCCCCCc1ccc(CO[C@@H]2CN[C@@H](CO)C2)cc1.Cl | 30 | 2.7 | 0 |  |  |  | 
CCCCCC/C=C/c1ccc(CO[C@H]2CN[C@H](CO)C2)cc1.Cl | 41 | 2.4 | 70 |  |  |  | 
CCCCCCCCCCCCCCc1ccc(CO[C@H]2CN[C@H](CO)C2)cc1.Cl | 19 | 5.7 | 3 |  |  |  | 
CCCCCCCCc1ccc(CO[C@H]2C[C@H](CO)N(C(C)=O)C2)cc1 |  | 29.7 |  |  |  | 37 | 1
CCCCCCCCc1ccc([C@H]2CCN[C@@H]2CO)cc1.Cl | 54 | 1.9 | 81 |  |  |  | 
CCCCCC/C=C/c1ccc(CO[C@@H]2CN[C@@H](CO)C2)cc1.Cl | 64 | 1.4 | 27 |  |  |  | 
CCCCCCCCCC/C=C/c1ccc(CO[C@H]2CN[C@H](CO)C2)cc1.Cl | 40 | 2.4 | 76 |  |  |  | 
CCCCCCCCCCCCC/C=C/[C@@H](O)[C@H](CO)NC(C)=O (stereo in doubt; 9) |  | 33 |  |  |  | 47 | 0
CCCCCCCCc1ccc(CO[C@@H]2C[C@@H](CO)N(C(=N)N)C2)cc1.Cl.Cl |  | 17.3 |  | 0 | 34 |  | 
CCCCCCCCCCCC/C=C/c1ccc(CO[C@@H]2CN[C@@H](CO)C2)cc1.Cl | 19 | 5.1 | 8 |  |  |  | 
CCCCCCCCc1ccc(CCC(N)(CO)CO)cc1 [FINGOLIMOD] | 68 | 2.4 | 82 |  |  |  | 
CCCCCCCCc1ccc([C@@H]2CCN[C@H]2CO)cc1.Cl | 47 | 1.7 | 53 |  |  |  | 
CCCC/C=C/c1ccc(CO[C@@H]2CN[C@@H](CO)C2)cc1.Cl | 30 | 5.5 | 0 |  |  |  | 

SMILES | Activity (FL5.12 [1]) [%] | IC50 (FL5.12 [2]) [µM] | Activity (FL5.12 [3]) | Activity (FL5.12 [4]) | Activity (FL5.12 [5]) [%] | Activity (FL5.12 [6]) [%] | Activity (FL5.12 [7])
CCCCCCCCCC/C=C/c1ccc(CO[C@@H]2CN[C@@H](CO)C2)cc1.Cl | 52 | 2.8 | 33 |  |  |  | 
CCCCCCCCCCc1ccc(CO[C@H]2CN[C@H](CO)C2)cc1.Cl | 28 | 3.6 | 36 |  |  |  | 
CCCCCCCCCCCCCCc1ccc(CO[C@@H]2CN[C@@H](CO)C2)cc1.Cl | 12 | 10.5 | 4 |  |  |  | 
CCCCCCCCc1ccc(CO[C@H]2CN[C@H](CO)C2)cc1.Cl | 48 | 3 | 47 |  |  |  | 
CCCCCCCCc1ccc(CO[C@@H]2CN[C@@H](CO)C2)cc1.Cl | 63 | 2 | 33 |  |  |  | 
CCCCCC/C=C/c1ccc([C@H]2CCN[C@@H]2CO)cc1.Cl | 58 | 1.7 | 84 |  |  |  | 
CCCCCC/C=C/c1ccc(CO[C@H]2C[C@H](CO)N(C)C2)cc1.Cl | 31 | 1.9 | 26 |  |  |  | 
CCCCCCCCCCCCO[C@@H]1CN[C@@H](CO)C1.Cl | 57 | 1.2 | 53 |  |  |  | 
CCCCCCCCC/C=C/CO[C@@H]1CN[C@@H](CO)C1.Cl | 34 | 2.6 | 9 |  |  |  | 
CCCCCCCCCCCCC/C=C/[C@@H](O)[C@H](CO)N(C)C [DIMETHYLSPINGOSINE] | 69 | 0.8 | 72 |  |  |  | 
CCCCCC/C=C/c1ccc([C@H]2CCN(C(C)=O)[C@@H]2CO)cc1 | 40 | 46.2 | 2 |  |  |  | 
CCCCCCCCCCCCC/C=C/[C@@H](O)[C@@H](N)CO [SPHINGOSINE] | 48 | 3.6 | 57 |  |  |  | 
CCCC/C=C/c1ccc(CO[C@H]2CN[C@H](CO)C2)cc1.Cl | 9 | 5.7 | 5 |  |  |  | 
CCCCCCCCc1ccc([C@H]2CCN(C(C)=O)[C@@H]2CO)cc1 | 40 | 39.7 | 0 |  |  |  | 
CCCCCCCCCCCCCCC[C@@H](O)[C@@H](N)CO [DIHYDROSPINGOSINE] | 47 | 3.5 | 38 |  |  |  | 
CCCCCCCCCCCC/C=C/c1ccc(CO[C@H]2CN[C@H](CO)C2)cc1.Cl | 20 | 7.3 | 1 |  |  |  | 
CCCCCCCCCCCCO[C@H]1CN[C@H](CO)C1.Cl | 45 | 2.5 | 36 |  |  |  | 

Source: ChEMBL document CHEMBL4425177, “Effects of stereochemistry, saturation, and hydrocarbon chain length on the ability of synthetic constrained azacyclic sphingolipids to trigger nutrient transporter down-regulation, vacuolation, and cell death” (Bioorg Med Chem, 2016)
